Measured values as given in publication PMC3158671 (Carbohydrate Research, 2011).

Key:
[1] = biological target: T1, β-glucosidase/β-galactosidase from Agrobacterium sp. (Agrobacterium sp., UniProt P12614); assay: Agrobacterium sp. β-galactosidase/-glucosidase inhibition; format: biochemical
T1 sequence (P12614 1-459): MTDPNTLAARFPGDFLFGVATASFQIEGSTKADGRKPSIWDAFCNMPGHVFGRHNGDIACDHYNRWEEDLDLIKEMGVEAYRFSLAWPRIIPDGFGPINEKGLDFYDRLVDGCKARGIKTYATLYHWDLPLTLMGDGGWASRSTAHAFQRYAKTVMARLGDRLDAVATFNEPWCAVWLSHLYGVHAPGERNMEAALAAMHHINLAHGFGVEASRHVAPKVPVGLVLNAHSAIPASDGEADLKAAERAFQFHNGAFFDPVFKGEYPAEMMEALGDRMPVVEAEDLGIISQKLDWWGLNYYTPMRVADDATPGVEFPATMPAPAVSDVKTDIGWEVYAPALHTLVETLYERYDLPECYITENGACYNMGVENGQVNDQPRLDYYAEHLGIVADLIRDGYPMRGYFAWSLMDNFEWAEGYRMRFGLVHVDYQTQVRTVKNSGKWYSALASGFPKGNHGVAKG

[2] = biological target: β-galactosidase from E. coli (Escherichia coli, UniProt P00722); assay: E. coli β-galactosidase inhibition; format: biochemical
[3] = biological target: α-galactosidase from green coffee beans (Coffea arabica, UniProt Q42656); assay: Green coffee bean α-galactosidase inhibition; format: biochemical
[4] = biological target: T2, human lysosomal β-galactosidase (Homo sapiens, UniProt P16278); assay: Human lysosomal β-galactosidase inhibition; format: biochemical
T2 sequence (P16278 29-677): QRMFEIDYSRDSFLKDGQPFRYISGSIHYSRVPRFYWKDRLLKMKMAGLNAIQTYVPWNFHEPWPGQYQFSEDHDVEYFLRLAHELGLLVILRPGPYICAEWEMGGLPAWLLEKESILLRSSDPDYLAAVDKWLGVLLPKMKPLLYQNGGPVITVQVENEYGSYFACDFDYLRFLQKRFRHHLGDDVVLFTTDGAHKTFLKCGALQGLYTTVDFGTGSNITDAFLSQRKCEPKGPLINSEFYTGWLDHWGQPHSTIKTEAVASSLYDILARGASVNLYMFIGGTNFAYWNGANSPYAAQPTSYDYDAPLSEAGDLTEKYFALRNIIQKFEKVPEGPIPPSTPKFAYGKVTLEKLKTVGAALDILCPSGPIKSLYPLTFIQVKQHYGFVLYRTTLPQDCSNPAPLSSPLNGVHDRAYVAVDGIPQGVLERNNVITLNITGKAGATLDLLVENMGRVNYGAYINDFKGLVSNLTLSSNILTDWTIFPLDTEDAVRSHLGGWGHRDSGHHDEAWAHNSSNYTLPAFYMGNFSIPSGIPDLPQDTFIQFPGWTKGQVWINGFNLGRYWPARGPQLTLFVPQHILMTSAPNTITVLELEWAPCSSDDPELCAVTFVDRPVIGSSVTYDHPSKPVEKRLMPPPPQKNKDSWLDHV

[5] = biological target: T3, β-galactosidase p.Arg483Pro mutation (Felis catus, UniProt O19015, R483P); assay: Intracellular β-galactosidase activity in GM1 gangliosidosis feline fibroblasts; format: cell-based, cat; conditions: 5 days; for maximal increase of intracellular β-galactosidase activity: relative to DMSO treated cells
T3 sequence (O19015 30-669 R483P): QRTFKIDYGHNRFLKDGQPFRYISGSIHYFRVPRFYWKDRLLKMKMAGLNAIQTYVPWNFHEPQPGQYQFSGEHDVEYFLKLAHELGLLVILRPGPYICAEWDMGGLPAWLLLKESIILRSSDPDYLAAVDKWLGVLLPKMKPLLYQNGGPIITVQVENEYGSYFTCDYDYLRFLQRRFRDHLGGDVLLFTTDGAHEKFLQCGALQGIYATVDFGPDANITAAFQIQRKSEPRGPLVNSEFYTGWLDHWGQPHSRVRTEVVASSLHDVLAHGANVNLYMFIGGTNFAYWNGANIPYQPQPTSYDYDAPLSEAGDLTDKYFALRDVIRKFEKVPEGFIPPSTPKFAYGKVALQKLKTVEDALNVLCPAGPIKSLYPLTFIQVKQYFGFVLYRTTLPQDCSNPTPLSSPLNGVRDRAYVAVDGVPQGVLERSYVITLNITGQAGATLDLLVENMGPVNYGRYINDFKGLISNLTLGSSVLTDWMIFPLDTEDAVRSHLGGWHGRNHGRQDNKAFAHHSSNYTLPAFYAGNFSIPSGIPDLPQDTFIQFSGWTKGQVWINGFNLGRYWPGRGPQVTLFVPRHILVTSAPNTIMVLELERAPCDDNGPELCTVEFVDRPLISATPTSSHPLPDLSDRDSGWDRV
How it was run: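 GM1 gangliosidosis fibroblasts from an affected cat (β-galactosidase p.Arg483Pro) treated 5 days with escalating doses of test compound dissolved in DMSO. Cells lysed; intracellular β-galactosidase measured with fluorogenic 4-methylumbelliferyl β-D-galactopyranoside, β-N-acetylhexosaminidase also measured with MU substrate. Activity normalized to DMSO-treated cells.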

Chain of β-galactosidase from E. coli (P00722 2-1024 limits assumed): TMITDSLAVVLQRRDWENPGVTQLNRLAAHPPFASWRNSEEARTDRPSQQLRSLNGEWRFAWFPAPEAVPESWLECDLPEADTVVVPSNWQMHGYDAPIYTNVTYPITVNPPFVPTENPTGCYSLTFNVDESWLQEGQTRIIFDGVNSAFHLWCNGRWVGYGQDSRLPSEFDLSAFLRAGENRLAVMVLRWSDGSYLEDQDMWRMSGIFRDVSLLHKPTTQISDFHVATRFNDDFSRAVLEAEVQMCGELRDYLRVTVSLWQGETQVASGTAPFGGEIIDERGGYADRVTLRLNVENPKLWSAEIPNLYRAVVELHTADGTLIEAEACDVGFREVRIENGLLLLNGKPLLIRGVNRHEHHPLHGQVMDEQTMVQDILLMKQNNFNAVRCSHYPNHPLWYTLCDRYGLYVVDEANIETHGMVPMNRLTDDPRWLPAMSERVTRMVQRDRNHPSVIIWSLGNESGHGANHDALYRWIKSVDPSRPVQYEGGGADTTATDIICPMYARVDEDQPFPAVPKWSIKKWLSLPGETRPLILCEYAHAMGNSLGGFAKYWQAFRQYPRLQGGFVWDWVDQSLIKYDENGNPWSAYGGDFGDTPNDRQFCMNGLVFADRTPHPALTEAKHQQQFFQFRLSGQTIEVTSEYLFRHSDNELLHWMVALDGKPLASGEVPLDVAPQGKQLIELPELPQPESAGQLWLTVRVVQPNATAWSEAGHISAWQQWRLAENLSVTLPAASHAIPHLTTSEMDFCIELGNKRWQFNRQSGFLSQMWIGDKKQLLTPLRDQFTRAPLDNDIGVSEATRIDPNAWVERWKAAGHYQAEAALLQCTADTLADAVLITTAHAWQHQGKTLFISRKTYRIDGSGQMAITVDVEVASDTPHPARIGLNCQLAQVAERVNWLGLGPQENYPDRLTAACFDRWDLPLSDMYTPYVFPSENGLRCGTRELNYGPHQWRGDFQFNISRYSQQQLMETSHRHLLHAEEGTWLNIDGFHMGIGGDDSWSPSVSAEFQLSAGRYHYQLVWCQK
Chain of α-galactosidase from green coffee beans (Q42656 16-378): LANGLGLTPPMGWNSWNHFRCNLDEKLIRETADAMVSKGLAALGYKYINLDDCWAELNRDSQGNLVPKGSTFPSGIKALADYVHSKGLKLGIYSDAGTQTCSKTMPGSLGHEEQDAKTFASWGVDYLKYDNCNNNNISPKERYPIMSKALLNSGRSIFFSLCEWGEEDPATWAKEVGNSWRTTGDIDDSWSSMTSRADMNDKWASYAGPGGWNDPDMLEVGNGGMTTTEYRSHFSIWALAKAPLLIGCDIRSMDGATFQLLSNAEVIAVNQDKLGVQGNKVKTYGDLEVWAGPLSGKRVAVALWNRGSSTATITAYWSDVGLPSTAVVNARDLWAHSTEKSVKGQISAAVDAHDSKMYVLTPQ

Structure (SMILES) | Ki [1] [µM] | Ki [2] [µM] | Ki [3] [µM] | IC50 [4] [µM] | concentration at maximal increase of intracellular β-galactosidase activity [5] [µM] | maximal increase of intracellular β-galactosidase activity [5] [fold] | range of β-galactosidase activity enhancement [5]
CCCCCCCC(=O)N(CCCCCCNS(=O)(=O)c1cccc2c(N(C)C)cccc12)CCCCCCN1C[C@H](O)[C@@H](O)[C@@H](O)[C@H]1CO [Compound 15, N-[(Dansylaminohexyl)-N-octanoylamino]hexyl-1,5-dideoxy-1,5-imino-D-galactitol] | 0.028 | 0.047 | 0.2 | 1.8 |  |  | 
CN(C)c1cccc2c(S(=O)(=O)NCCCCCCN(CCCCCCNS(=O)(=O)c3cccc4c(N(C)C)cccc34)CCCCCCN3C[C@H](O)[C@@H](O)[C@@H](O)[C@H]3CO)cccc12 [Compound 13, N-Bis(dansylaminohexyl)aminohexyl-1,5-dideoxy-1,5-imino-D-galactitol] | 0.23 | 0.12 | 0.53 | 2.7 | 3.0 | 1.8 | 
CN(C)c1cccc2c(S(=O)(=O)NCCCCCCN(CCCCCCNS(=O)(=O)c3cccc4c(N(C)C)cccc34)C(=O)CCCCCN3C[C@H](O)[C@@H](O)[C@@H](O)[C@H]3CO)cccc12 [Compound 9, N-Bis(dansylaminohexyl)aminocarbonylpentyl-1,5-dideoxy-1,5-imino-D-galactitol] | 0.63 | 0.29 | 2.6 | 0.85 | 2.1 | 1.5 | 
CN(C)c1cccc2c(S(=O)(=O)NCCCCCCNC(=O)CCCCCN3C[C@H](O)[C@@H](O)[C@@H](O)[C@H]3CO)cccc12 [Compound 8, N-(Dansylamino)hexylaminocarbonylpentyl-1,5-dideoxy-1,5-imino-D-galactitol] | 0.45 |  |  | 6.2 | 258 | 1.7 | large range over which it enhanced β-galactosidase activity
